According to ChEMBL document CHEMBL1772961, “Discovery of dual target inhibitors against cyclooxygenases and leukotriene A4 hydrolyase” (J Med Chem, 2011):

How the values were obtained:
[1] = biological target: Prostaglandin G/H synthase 1 (Homo sapiens, UniProt P23219); assay: Inhibition of purified COX1 assessed as formation of oxidized TMPD during reduction og PGG2 to PGH2 preincubated for 15 mins by chromogenic assay
Summary of the method: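 Purified COX-1, approx 20 units, in 100 mM Tris pH 8 with 2 mM genapol X-100 and 1 μM hematin. Compounds in DMSO (5% final) preincubated 15 min at 25 °C. TMPD then added, reaction started with arachidonic acid. Initial rate of TMPD oxidation read at 610 nm over first 36 s. Nonenzymatic oxidation without enzyme subtracted before computing percent inhibition.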

[2] = biological target: T1, Prostaglandin G/H synthase 2 (Homo sapiens, UniProt P35354); assay: Inhibition of purified COX2 assessed as formation of oxidized TMPD during reduction og PGG2 to PGH2 preincubated for 15 mins by chromogenic assay
T1 sequence (P35354 whole entry): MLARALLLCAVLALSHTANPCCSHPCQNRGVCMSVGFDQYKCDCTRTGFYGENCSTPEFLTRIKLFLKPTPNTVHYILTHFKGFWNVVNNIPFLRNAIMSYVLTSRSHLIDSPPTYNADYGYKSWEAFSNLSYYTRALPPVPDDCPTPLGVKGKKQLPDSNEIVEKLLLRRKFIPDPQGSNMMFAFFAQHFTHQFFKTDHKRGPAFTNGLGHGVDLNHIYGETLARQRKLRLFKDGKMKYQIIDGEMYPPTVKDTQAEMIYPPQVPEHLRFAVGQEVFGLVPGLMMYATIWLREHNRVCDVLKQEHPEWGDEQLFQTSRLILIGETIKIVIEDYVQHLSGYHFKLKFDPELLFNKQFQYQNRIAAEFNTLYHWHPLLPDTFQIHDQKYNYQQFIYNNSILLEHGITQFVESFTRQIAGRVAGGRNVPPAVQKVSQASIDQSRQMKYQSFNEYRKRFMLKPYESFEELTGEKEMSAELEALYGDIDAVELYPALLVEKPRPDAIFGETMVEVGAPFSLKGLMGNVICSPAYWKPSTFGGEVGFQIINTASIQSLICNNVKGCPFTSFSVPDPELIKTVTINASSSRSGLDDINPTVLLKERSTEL

[3] = biological target: T1, Prostaglandin G/H synthase 2; assay: Inhibition of COX2 in human whole blood assessed as inhibition of LPS-induced PGE2 production after 24 hrs by ELISA
[4] = biological target: T2, Leukotriene A-4 hydrolase (Homo sapiens, UniProt P09960); assay: Inhibition of LTA4 hydrolase in human whole blood assessed as inhibition of calcium ionophore A23187-induced LTB4 production after 0.5 hrs by ELISA
T2 sequence (P09960 whole entry): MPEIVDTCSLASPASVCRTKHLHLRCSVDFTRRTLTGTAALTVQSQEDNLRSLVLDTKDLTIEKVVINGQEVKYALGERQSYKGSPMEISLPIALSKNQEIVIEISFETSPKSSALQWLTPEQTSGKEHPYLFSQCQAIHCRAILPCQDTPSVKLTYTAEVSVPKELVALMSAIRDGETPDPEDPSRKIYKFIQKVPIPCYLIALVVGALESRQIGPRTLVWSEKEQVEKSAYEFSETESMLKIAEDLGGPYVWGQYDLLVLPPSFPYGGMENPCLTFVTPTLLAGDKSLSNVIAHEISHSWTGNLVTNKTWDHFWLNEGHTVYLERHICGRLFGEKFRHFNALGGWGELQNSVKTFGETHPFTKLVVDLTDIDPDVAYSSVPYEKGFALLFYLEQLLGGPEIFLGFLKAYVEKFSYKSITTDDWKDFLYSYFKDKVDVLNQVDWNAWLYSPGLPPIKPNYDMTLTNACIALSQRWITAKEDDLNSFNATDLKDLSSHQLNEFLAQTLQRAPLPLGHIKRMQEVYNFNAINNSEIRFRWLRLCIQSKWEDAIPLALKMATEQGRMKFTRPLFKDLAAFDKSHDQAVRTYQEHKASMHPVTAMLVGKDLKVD

[5] = biological target: T2, Leukotriene A-4 hydrolase; assay: Inhibition of human LTA4 hydrolase activity assessed as LTB4 production after 15 mins by ELISA

Sequence of Prostaglandin G/H synthase 1 (P23219 whole entry): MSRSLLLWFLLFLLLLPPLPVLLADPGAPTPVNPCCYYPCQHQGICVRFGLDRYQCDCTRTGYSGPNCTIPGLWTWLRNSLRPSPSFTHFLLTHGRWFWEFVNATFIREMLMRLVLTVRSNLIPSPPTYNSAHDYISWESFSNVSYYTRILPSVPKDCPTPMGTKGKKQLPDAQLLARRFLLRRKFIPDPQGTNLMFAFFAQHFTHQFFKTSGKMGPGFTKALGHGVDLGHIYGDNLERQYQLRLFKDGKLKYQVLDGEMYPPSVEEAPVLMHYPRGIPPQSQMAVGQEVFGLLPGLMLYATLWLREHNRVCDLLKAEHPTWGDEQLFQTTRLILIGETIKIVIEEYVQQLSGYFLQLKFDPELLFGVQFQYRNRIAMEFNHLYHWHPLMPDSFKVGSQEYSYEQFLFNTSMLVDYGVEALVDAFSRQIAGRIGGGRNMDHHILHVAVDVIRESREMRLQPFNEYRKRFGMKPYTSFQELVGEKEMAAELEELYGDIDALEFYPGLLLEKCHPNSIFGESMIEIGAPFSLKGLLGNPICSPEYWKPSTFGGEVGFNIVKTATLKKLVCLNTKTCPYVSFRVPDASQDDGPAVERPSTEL

Row | SMILES | IC50 [1] [µM] | IC50 [2] [µM] | IC50 [3] [µM] | IC50 [4] [µM] | IC50 [5] [µM]
1 | O=[N+]([O-])c1cccc(Oc2ccc(OCCN3CCCC3)cc2)c1 | > 100 | > 100 | 13 | 1.4 | 0.47
2 | O=[N+]([O-])c1ccc(Oc2ccc(OCCN3CCCC3)cc2)cc1 | 20.4 | 35.3 | > 100 | 0.69 | 0.37
3 | O=[N+]([O-])c1ccc(Oc2ccc(OCCN3CCCC3)cc2)c([N+](=O)[O-])c1 | > 100 | > 100 | > 100 | > 100 | > 100
4 | c1ccc(Oc2ccc(OCCN3CCCC3)cc2)nc1 | > 100 | 34.4 | > 100 | 0.18 | 0.77
5 | c1cc(Oc2ccc(OCCN3CCCC3)cc2)ccn1 | > 100 | > 100 | > 100 | 0.67 | 0.58
6 | CS(=O)(=O)c1cccc(Oc2ccc(OCCN3CCCC3)cc2)c1 | > 100 | > 100 | > 100 | > 100 | > 100
7 | CS(=O)(=O)c1ccc(Oc2ccc(OCCN3CCCC3)cc2)cc1 | > 100 | > 100 | > 100 | > 100 | > 100
8 | CS(=O)(=O)c1ccc(Oc2ccc(OCCN3CCCC3)cc2)c([N+](=O)[O-])c1 | > 100 | > 100 | > 100 | > 100 | > 100
9 | c1cnc(Oc2ccc(OCCN3CCCC3)cc2)cn1 | > 100 | 61.6 | > 100 | > 100 | 4.3
10 | O=[N+]([O-])c1cccnc1Oc1ccc(OCCN2CCCC2)cc1 | > 100 | > 100 | > 100 | 34 | 2.5
11 | FC(F)(F)c1cccc(Oc2ccc(OCCN3CCCC3)cc2)c1 | > 100 | > 100 | > 100 | > 100 | 0.54
12 | FC(F)(F)c1ccc(Oc2ccc(OCCN3CCCC3)cc2)cc1 | > 100 | > 100 | > 100 | 2 | 0.39
13 | Fc1ccc(Oc2ccc(OCCN3CCCC3)cc2)cc1 | > 100 | > 100 | > 100 | 0.99 | 0.08
14 | Clc1ccc(Oc2ccc(OCCN3CCCC3)cc2)cc1 | > 100 | > 100 | 22 | 0.73 | 0.04
15 | Brc1ccc(Oc2ccc(OCCN3CCCC3)cc2)cc1 | > 100 | > 100 | 5.1 | 0.29 | 0.11
16 | CS(=O)(=O)N(c1ccccc1Oc1ccc(OCCN2CCCC2)cc1)S(C)(=O)=O | > 100 | > 100 | > 100 | > 100 | > 100
17 | CS(=O)(=O)N(c1cccc(Oc2ccc(OCCN3CCCC3)cc2)c1)S(C)(=O)=O | > 100 | > 100 | > 100 | > 100 | > 100
18 | CS(=O)(=O)Nc1ccc(Oc2ccc(OCCN3CCCC3)cc2)cc1 | > 100 | > 100 | > 100 | 2.1 | 3.4
19 | CS(=O)(=O)Nc1ccc([N+](=O)[O-])cc1Oc1ccccc1 [NIMESULIDE] |  |  |  | > 100 | > 100

Other lines, results leading:

Row | IC50 [1] [µM] | IC50 [2] [µM] | IC50 [3] [µM] | IC50 [4] [µM] | IC50 [5] [µM] | SMILES
20 | > 100 | > 100 | > 100 | 0.78 |  | c1ccc(Oc2ccc(OCCN3CCCC3)cc2)cc1
21 | 61 | 7.7 | 8.4 | 6.9 | 0.68 | O=[N+]([O-])c1ccccc1Oc1ccc(OCCN2CCCC2)cc1
22 | > 100 | > 100 | > 100 | > 100 | > 100 | CS(=O)(=O)c1ccccc1Oc1ccc(OCCN2CCCC2)cc1
23 | > 100 | 41.4 | 5 | 0.73 | 0.22 | FC(F)(F)c1ccccc1Oc1ccc(OCCN2CCCC2)cc1
24 | > 100 | > 100 | > 100 | 0.11 | 0.63 | Nc1ccccc1Oc1ccc(OCCN2CCCC2)cc1
25 | > 100 | > 100 | > 100 | 0.97 | 0.69 | Nc1cccc(Oc2ccc(OCCN3CCCC3)cc2)c1
26 | 1.9 | 36.3 | > 100 | 0.029 | 0.32 | Nc1ccc(Oc2ccc(OCCN3CCCC3)cc2)cc1
27 | > 100 | 92 | > 100 | > 100 | > 100 | CN(c1ccccc1Oc1ccc(OCCN2CCCC2)cc1)S(C)(=O)=O
